From ChEMBL document CHEMBL3621102, “Structure-activity study of quinazoline derivatives leading to the discovery of potent EGFR-T790M inhibitors” (Eur J Med Chem, 2015)
Calls of active or inactive are those of the source. No cut-off for these calls is given here.

What was measured:
Mus musculus [1] = assay: Toxicity in NCI-H1975 xenografted BALB/c mouse assessed as body weight loss at 8 mg/kg po, qd for 21 days; type: organism-based; details: in vivo, 504 h
How it was run: (§1)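 Athymic mice bearing subcutaneous right-flank xenografts (2 × 10⁶ cells, dosed at 100–300 mm³; n = 6 per group; vehicle controls). Health was observed daily and body weight measured on indicated days. Body weight change (%) = (Wt/W0 − 1) × 100 against predosing weight, given as group mean ± SEM.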

Mus musculus [2] = assay: Toxicity in NCI-H1975 xenografted BALB/c mouse assessed as induction of lethargy at 8 mg/kg po, qd for 21 days; type: organism-based; details: in vivo, 504 h; how it was run: as §1
Mus musculus [3] = assay: Toxicity in NCI-H1975 xenografted BALB/c mouse assessed as induction of weakness at 8 mg/kg po, qd for 21 days; type: organism-based; details: in vivo, 504 h; how it was run: as §1
NCI-H1975 [4] = assay: Antiproliferative activity against human NCI-H1975 cells assessed as growth inhibition; type: functional
How it was run: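 NCI-H1975 cells were grown in RPMI with 1 mM sodium pyruvate, 10% FBS and 1% penicillin-streptomycin, under humidified 5% CO₂ at 37 °C. Growth inhibition was read as GI₅₀.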

[5] = target: Epidermal growth factor receptor (Homo sapiens, UniProt P00533); assay: Inhibition of EGFR (unknown origin) by ELISA method
Chain of Epidermal growth factor receptor (P00533 whole entry): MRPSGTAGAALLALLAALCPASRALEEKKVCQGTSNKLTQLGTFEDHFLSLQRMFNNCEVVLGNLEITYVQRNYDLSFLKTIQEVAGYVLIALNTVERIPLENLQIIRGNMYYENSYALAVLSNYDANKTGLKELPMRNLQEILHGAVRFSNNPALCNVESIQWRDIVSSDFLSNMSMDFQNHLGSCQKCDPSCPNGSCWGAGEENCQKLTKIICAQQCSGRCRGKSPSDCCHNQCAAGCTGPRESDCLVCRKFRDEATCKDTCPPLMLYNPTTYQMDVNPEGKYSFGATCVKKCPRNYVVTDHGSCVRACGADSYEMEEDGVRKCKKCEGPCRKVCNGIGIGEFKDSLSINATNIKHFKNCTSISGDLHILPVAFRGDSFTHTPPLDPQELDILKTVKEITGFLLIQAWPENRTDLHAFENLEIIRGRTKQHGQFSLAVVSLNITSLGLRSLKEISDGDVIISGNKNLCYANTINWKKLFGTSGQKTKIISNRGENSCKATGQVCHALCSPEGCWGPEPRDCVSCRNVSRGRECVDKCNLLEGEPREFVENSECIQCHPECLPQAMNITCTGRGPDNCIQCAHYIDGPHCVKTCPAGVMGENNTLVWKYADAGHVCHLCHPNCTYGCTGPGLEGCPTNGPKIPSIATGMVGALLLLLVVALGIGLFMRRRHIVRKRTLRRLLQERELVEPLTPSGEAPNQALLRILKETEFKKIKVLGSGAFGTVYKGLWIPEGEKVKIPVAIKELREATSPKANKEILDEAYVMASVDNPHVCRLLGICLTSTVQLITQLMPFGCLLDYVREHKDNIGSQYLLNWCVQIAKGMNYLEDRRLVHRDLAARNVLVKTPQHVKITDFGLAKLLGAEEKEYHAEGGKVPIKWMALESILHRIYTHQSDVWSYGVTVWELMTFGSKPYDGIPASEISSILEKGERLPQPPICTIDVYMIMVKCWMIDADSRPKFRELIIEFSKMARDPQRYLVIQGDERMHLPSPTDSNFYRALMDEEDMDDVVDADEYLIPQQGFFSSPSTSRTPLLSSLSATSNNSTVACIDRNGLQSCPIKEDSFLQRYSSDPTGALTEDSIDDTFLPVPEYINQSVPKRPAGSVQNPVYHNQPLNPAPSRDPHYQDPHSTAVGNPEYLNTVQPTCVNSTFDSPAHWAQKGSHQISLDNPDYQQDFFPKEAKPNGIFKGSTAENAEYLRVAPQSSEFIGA

NCI-H1975 [6] = assay: Antitumor activity against human NCI-H1975 cells xenografted in BALB/c mouse assessed as tumor growth inhibition at 8 mg/kg po, qd for 21 days; type: functional, organism-based
How it was run: (§2)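 Athymic mice received 2 × 10⁶ tumour cells subcutaneously in the right flank. At 100–300 mm³ they were randomised to control and treatment groups (n = 6); controls received vehicle alone. Tumour volume = length × width²/2 and RTV = Vt/V0.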

Mus musculus [7] = assay: Toxicity in NCI-H1975 xenografted BALB/c mouse assessed as induction of eye disease at 8 mg/kg po, qd for 21 days; type: organism-based; details: in vivo, 504 h; how it was run: as §1
Mus musculus [8] = assay: Toxicity in NCI-H1975 xenografted BALB/c mouse assessed as induction of exfoliative skin disorder at 8 mg/kg po, qd for 21 days; type: organism-based; details: in vivo, 504 h; how it was run: as §1
[9] = Toxicity in NCI-H1975 xenografted BALB/c mouse assessed as induction of mouse mortality at 8 mg/kg po, qd for 9 days; type: organism-based; details: in vivo
How it was run: (§3)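 Athymic mice received 2 × 10⁶ NCI-H1975 cells subcutaneously in the right flank. When tumours reached 100–300 mm³, mice were randomised into control and treatment groups (n = 6 per group), and controls got vehicle alone. Health was checked daily, and body weight and tumour size were measured on set days during treatment.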

[10] = AUC (0 to 24 hrs) in Sprague-Dawley rat at 1 mg/kg, iv by LC/MS/MS method; type: ADME, organism-based; set-up: time < 24 hr, dose 1 mg/kg, route intravenous; details: in vivo
How it was run: (§4)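 Male Sprague-Dawley rats (n = 3) dosed once at 1 mg/kg iv via tail vein, or once at 5 mg/kg by oral gavage, using the same formulation. Serial blood samples were taken over 24 h. Plasma levels were measured by LC/MS/MS (C18 column, 10 mM ammonium formate-0.1% formic acid water/methanol 10/90, ESI positive). Parameters were derived by noncompartmental analysis.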

Mus musculus [11] = assay: Toxicity in human HCC827 cells xenografted BALB/c mouse assessed as body weight loss at 5 mg/kg po, qd for 12 days; type: organism-based; details: in vivo, 288 h; how it was run: as §1
Mus musculus [12] = assay: Toxicity in human A431 cells xenografted BALB/c mouse assessed as body weight loss at 5 and 10 mg/kg po, qd for 18 days; type: organism-based, A-431; details: in vivo, 432 h; how it was run: as §1
Mus musculus [13] = assay: Toxicity in human HCC827 cells xenografted BALB/c mouse assessed as induction of exfoliative skin disorders at 5 mg/kg po, qd for 12 days; type: organism-based; details: in vivo, 288 h; how it was run: as §1
Mus musculus [14] = assay: Toxicity in human HCC827 cells xenografted BALB/c mouse assessed as induction of eye disease at 5 mg/kg po, qd for 12 days; type: organism-based; details: in vivo, 288 h; how it was run: as §1
[15] = Mean residence time in Sprague-Dawley rat at 1 mg/kg, iv incubated for 24 hrs by LC/MS/MS method; type: ADME, organism-based; details: in vivo; how it was run: as §4
A-431 [16] = assay: Antitumor activity against human A431 cells xenografted in BALB/c mouse assessed as tumor growth inhibition at 5 mg/kg po, qd for 18 days; type: functional, organism-based; how it was run: as §2
[17] = AUC (0 to infinity) in Sprague-Dawley rat at 1 mg/kg, iv by LC/MS/MS method; type: ADME, organism-based; set-up: dose 1 mg/kg, time infinity, route intravenous; details: in vivo; how it was run: as §4
A-431 [18] = assay: Antitumor activity against human A431 cells xenografted in BALB/c mouse assessed as tumor growth inhibition at 10 mg/kg po, qd for 18 days; type: functional, organism-based; how it was run: as §2
Mus musculus [19] = assay: Toxicity in NCI-H1975 xenografted BALB/c mouse assessed as body weight change at 20 mg/kg po, qd for 21 days; type: organism-based; details: in vivo, 504 h; how it was run: as §1
Mus musculus [20] = assay: Toxicity in human A431 cells xenografted BALB/c mouse assessed as induction of eye diseases at 5 and 10 mg/kg po, qd for 18 days; type: organism-based, A-431; details: in vivo, 432 h; how it was run: as §1
[21] = Clearance in Sprague-Dawley rat at 1 mg/kg, iv incubated for 24 hrs by LC/MS/MS method; type: ADME, organism-based; details: in vivo; how it was run: as §4
[22] = Bioavailability in Sprague-Dawley rat at 1 mg/kg, iv incubated for 24 hrs by LC/MS/MS method; type: ADME, organism-based; details: in vivo; how it was run: as §4
[23] = Apparent volume of distribution in Sprague-Dawley rat at 1 mg/kg, iv incubated for 24 hrs by LC/MS/MS method; type: ADME, organism-based; details: in vivo, read-out: Vd(app); how it was run: as §4
[24] = Elimination half-life in Sprague-Dawley rat at 1 mg/kg, iv incubated for 24 hrs by LC/MS/MS method; type: ADME, organism-based; details: in vivo, read-out: beta t1/2 (converted); how it was run: as §4
NCI-H1975 [25] = assay: Antitumor activity against human NCI-H1975 cells xenografted in BALB/c mouse assessed as tumor growth inhibition at 20 mg/kg po, qd for 21 days relative to control; type: functional; how it was run: as §2
Mus musculus [26] = assay: Toxicity in human A431 cells xenografted BALB/c mouse assessed as induction of exfoliative skin disorders at 5 and 10 mg/kg po, qd for 18 days; type: organism-based, A-431; details: in vivo, 432 h; how it was run: as §1
HCC827 = assay: Antitumor activity against human HCC827 cells xenografted in BALB/c mouse assessed as tumor growth inhibition at 5 mg/kg po, qd for 12 days; type: functional, organism-based; how it was run: as §2
Mus musculus [27] = assay: Toxicity in NCI-H1975 xenografted BALB/c mouse assessed as body weight loss at 20 mg/kg po, qd for 21 days; type: organism-based; details: in vivo, 504 h; how it was run: as §1
[28] = Toxicity in NCI-H1975 xenografted BALB/c mouse assessed as induction of mouse mortality at 20 mg/kg po, qd for 7 days; type: organism-based; details: in vivo; how it was run: as §3
Mus musculus [29] = assay: Toxicity in NCI-H1975 xenografted BALB/c mouse assessed as body weight change at 10 mg/kg po, qd for 21 days; type: organism-based; details: in vivo, 504 h; how it was run: as §1
NCI-H1975 [30] = assay: Antitumor activity against human NCI-H1975 cells xenografted in BALB/c mouse assessed as tumor growth inhibition at 10 mg/kg po, qd for 21 days; type: functional, organism-based; how it was run: as §2
Mus musculus [31] = assay: Toxicity in NCI-H1975 xenografted BALB/c mouse assessed as skin toxicity at 10 mg/kg po, qd for 21 days; type: organism-based; details: in vivo, 504 h; how it was run: as §1

SMILES	GI50 (NCI-H1975 [4])	IC50 [5]	AUC(0-t) at 24 h [10]	MRT [15]	AUC(0-inf) [17]	clearance [21]	bioavailability [22]	Vd [23]	half-life [24]	TGI (NCI-H1975 [25])	also measured
COc1cc2ncnc(Nc3ccc(F)c(Cl)c3)c2cc1NC(=O)/C=C/CNC1CC1	0.0112 µM	0.0021 µM	–	–	–	–	–	–	–	–	Activity (Mus musculus [1]): Toxic; Activity (Mus musculus [2]): Toxic; Activity (Mus musculus [3]): Toxic; TGI (NCI-H1975 [6]): Active; Activity (Mus musculus [7]): Toxic; Activity (Mus musculus [8]): Toxic; mortality at 216 h [9]: > 50%
C#Cc1cccc(Nc2ncnc3cc(O[C@H]4CCOC4)c(NC(=O)/C=C/CNC4CC4)cc23)c1	0.0161 µM	0.0056 µM	471 ng·h/mL	1.7 h	480 ng·h/mL	50 mL/min/kg	37.9%	2.2 L/kg	2.3 h	Active	Activity (Mus musculus [11]): Non-toxic; Activity (Mus musculus [12]): Non-toxic; Activity (Mus musculus [13]): Non-toxic; Activity (Mus musculus [14]): Non-toxic; TGI (A-431 [16]): inactive; TGI (A-431 [18]): Active; Activity (Mus musculus [19]): Non-toxic; Activity (Mus musculus [20]): Non-toxic; Activity (Mus musculus [26]): Non-toxic; TGI (HCC827): Active
C#Cc1cccc(Nc2ncnc3cc(OCC)c(NC(=O)/C=C/CN(C)C4CC4)cc23)c1	0.041 µM	0.0024 µM	–	–	–	–	–	–	–	Active	Activity (Mus musculus [27]): Toxic; mortality at 168 h [28]: > 50%
CN(C)C/C=C/C(=O)Nc1cc2c(Nc3ccc(F)c(Cl)c3)ncnc2cc1O[C@H]1CCOC1 [AFATINIB]	0.107 µM	–	277 ng·h/mL	10.6 h	324 ng·h/mL	54.2 mL/min/kg	62.3%	10.8 L/kg	9.6 h	–	–
C#Cc1cccc(Nc2ncnc3cc(OC)c(NC(=O)/C=C/CNC4CC4)cc23)c1	0.0189 µM	0.0079 µM	–	–	–	–	–	–	–	–	Activity (Mus musculus [29]): Non-toxic; TGI (NCI-H1975 [30]): Active; Activity (Mus musculus [31]): Toxic
